Measured values as given in ChEMBL document CHEMBL1147658, “[2-11C]isopropyl-, [1-11C]ethyl-, and [11C]methyl-labeled phenoxyphenyl acetamide derivatives as positron emission tomography ligands for the peripheral benzodiazepine receptor: radiosynthesis, uptake, and in vivo binding in brain” (J Med Chem, 2006).

Columns and labels:
[1] = Distribution coefficient of the compound, log D; type: physicochemical; details: octanol/water
Summary of the method: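 [11C]ligand (3-5 MBq) shaken with 1-octanol and 10 mM phosphate buffer pH 7.4, 5 mL each, then equilibrated 1 h at room temperature. Both phases counted by gamma counter; log D taken as the organic/aqueous concentration ratio (n=3).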

[2] = molecular target: T1, Translocator protein (Rattus norvegicus, UniProt P16257); test: Displacement of [11C]DAA1106 from Sprague-Dawley rat brain PBR; type: tissue-based
[3] = molecular target: GABA-A receptor; anion channel; test: Displacement of [11C]Flumazenil from Sprague-Dawley rat brain CBR; type: tissue-based
[4] = molecular target: T1, Translocator protein; test: Displacement of [11C][…] from Sprague-Dawley rat brain PBR; type: tissue-based
[5] = tested on: Rattus norvegicus; test: Ratio for decrease in uptake in iv dosed Sprague-Dawley rat brain olfactory bulb to frontal cortex after 30 mins per gram of wet tissue in presence of 1 mg/kg DAA1106; type: ADME, organism-based; set-up: dose 1 mg/kg, route intravenous; details: in vivo, 0.5 h
Summary of the method: (§1)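 Rats given [11C]ligand 45-50 MBq iv, alone or mixed with nonradioactive DAA1106 (1 mg/kg in 10% EtOH/saline). Killed 30 min later under ether. Brains frozen, cut into 20 µm sagittal cryosections and exposed to imaging plates for 60 min. Regional radioactivity read by bioimaging analyzer; brain uptake expressed as % injected dose per gram wet tissue (n=3).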

[6] = tested on: Rattus norvegicus; test: Decrease in uptake in iv dosed Sprague-Dawley rat brain olfactory bulb after 30 mins per gram of wet tissue in presence of 1 mg/kg DAA1106; type: ADME, organism-based; set-up: dose 1 mg/kg, route intravenous; details: in vivo, 0.5 h; summary of the method: as §1
[7] = tested on: Rattus norvegicus; test: Uptake in iv dosed Sprague-Dawley rat brain after 30 mins per gram of wet tissue; type: ADME, organism-based; details: in vivo, 0.5 h; summary of the method: as §1
[8] = Plasma half life in iv dosed monkey; type: ADME, organism-based, Macaca mulatta; details: rhesus monkey
Summary of the method: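 Monkey given [11C]ligand 70-80 MBq iv. Arterial blood drawn at 1, 2, 5, 10, 20, 30 and 60 min. Plasma deproteinized with CH3CN and analysed by radio-HPLC for percentage of unchanged ligand.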

[9] = tested on: Rattus norvegicus; test: Ratio for decrease in uptake in iv dosed Sprague-Dawley rat brain cerebellum to frontal cortex after 30 mins per gram of wet tissue in presence of 1 mg/kg DAA1106; type: ADME, organism-based; set-up: dose 1 mg/kg, route intravenous; details: in vivo, 0.5 h; summary of the method: as §1
[10] = tested on: Rattus norvegicus; test: Ratio for decrease in uptake in iv dosed Sprague-Dawley rat brain striatum to frontal cortex after 30 mins per gram of wet tissue in presence of 1 mg/kg DAA1106; type: ADME, organism-based; set-up: dose 1 mg/kg, route intravenous; details: in vivo, 0.5 h; summary of the method: as §1
[11] = tested on: Rattus norvegicus; test: Decrease in uptake in iv dosed Sprague-Dawley rat brain frontal cortex after 30 mins per gram of wet tissue in presence of 1 mg/kg DAA1106; type: ADME, organism-based; set-up: dose 1 mg/kg, route intravenous; details: in vivo, 0.5 h; summary of the method: as §1
[12] = tested on: Rattus norvegicus; test: Decrease in uptake in iv dosed Sprague-Dawley rat brain striatum after 30 mins per gram of wet tissue in presence of 1 mg/kg DAA1106; type: ADME, organism-based; set-up: dose 1 mg/kg, route intravenous; details: in vivo, 0.5 h; summary of the method: as §1
[13] = tested on: Rhesus monkey; test: Decrease in uptake in iv dosed rhesus monkey brain occipital cortex after 90 mins in presence of 1 mg/kg DAA1106; type: ADME, organism-based, Macaca mulatta; set-up: dose 1 mg/kg, route intravenous; details: in vivo, 1.5 h
Summary of the method: (§2)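 One awake male rhesus monkey (about 7.5 kg) imaged by 3D dynamic PET for 90 min after [11C]ligand 70-80 MBq iv. Blocker given iv 2 min before tracer: DAA1106 1 mg/kg, or PK11195 5 mg/kg, each in 10% EtOH/saline. Time-activity curves taken from 5 mm ROI on occipital cortex, as % dose/mL.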

[14] = tested on: Rhesus monkey; test: Decrease in uptake in iv dosed rhesus monkey brain occipital cortex after 90 mins in presence of 5 mg/kg […]; type: ADME, organism-based, Macaca mulatta; set-up: dose 5 mg/kg, route intravenous; details: in vivo, 1.5 h; summary of the method: as §2
[15] = tested on: Rattus norvegicus; test: Decrease in uptake in iv dosed Sprague-Dawley rat brain cerebellum after 30 mins per gram of wet tissue in presence of 1 mg/kg DAA1106; type: ADME, organism-based; set-up: dose 1 mg/kg, route intravenous; details: in vivo, 0.5 h; summary of the method: as §1

T1 sequence (P16257 whole entry, looked up): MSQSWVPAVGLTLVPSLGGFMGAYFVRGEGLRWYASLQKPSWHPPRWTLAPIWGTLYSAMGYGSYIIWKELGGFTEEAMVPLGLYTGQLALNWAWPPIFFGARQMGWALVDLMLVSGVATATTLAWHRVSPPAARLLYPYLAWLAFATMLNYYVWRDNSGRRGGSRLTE

| SMILES | logD [1] | Ki [2] [nM] | Ki [3] [nM] | Ki [4] [nM] | Ratio [5] | Drug uptake [6] [%] | Drug uptake [7] [%] | half-life [8] [min] | Ratio [9] | Ratio [10] | Drug uptake [11] [%] | Drug uptake [12] [%] | Drug uptake [13] [%] | Drug uptake [14] [%] | Drug uptake [15] [%] |
| --- | --- | --- | --- | --- | --- | --- | --- | --- | --- | --- | --- | --- | --- | --- | --- |
| C[11CH2]Oc1ccccc1CN(C(C)=O)c1ccc(Cl)cc1Oc1ccccc1 | – | – | – | – | 1.5 | 33 | 0.27 | 20 | 1 | 1 | 63 | 63 | – | – | – |
| COc1ccc(OC)c(CN(C(C)=O)c2cc(F)ccc2Oc2ccccc2)c1 | – | – | > 1000 | 0.095 | – | – | – | – | – | – | – | – | – | – | – |
| CCC(C)N(C)C(=O)c1cc2ccccc2c(-c2ccccc2Cl)n1 (configuration not stated) [PK-11195] | – | – | > 1000 | – | – | – | – | – | – | – | – | – | – | 70 | 44 |

Further lines, results first:

| logD [1] | Ki [2] [nM] | Ki [3] [nM] | Ki [4] [nM] | Ratio [5] | Drug uptake [6] [%] | Drug uptake [7] [%] | half-life [8] [min] | Ratio [9] | Ratio [10] | Drug uptake [11] [%] | Drug uptake [12] [%] | Drug uptake [13] [%] | Drug uptake [14] [%] | Drug uptake [15] [%] | SMILES |
| --- | --- | --- | --- | --- | --- | --- | --- | --- | --- | --- | --- | --- | --- | --- | --- |
| 4.02 | 0.68 | > 1000 | 0.19 | – | – | – | – | – | – | – | – | – | – | – | CC(=O)N(Cc1ccccc1OC(C)C)c1ccc(Cl)cc1Oc1ccccc1 |
| 3.74 | 0.31 | > 1000 | 0.074 | – | – | – | – | – | – | – | – | – | – | – | COc1ccccc1CN(C(C)=O)c1ccc(Cl)cc1Oc1ccccc1 |
| – | – | – | – | 1.5 | 43 | 0.17 | 13 | 1 | 1 | 63 | 63 | – | – | – | CC(=O)N(Cc1ccccc1O[11CH](C)C)c1ccc(Cl)cc1Oc1ccccc1 |
| – | – | – | – | 2.3 | 37 | 0.32 | 21 | 1 | 1 | 63 | 63 | 60 | – | – | CC(=O)N(Cc1ccccc1O[11CH3])c1ccc(Cl)cc1Oc1ccccc1 |
| 3.81 | 0.41 | > 1000 | 0.098 | – | – | – | – | – | – | – | – | – | – | – | CCOc1ccccc1CN(C(C)=O)c1ccc(Cl)cc1Oc1ccccc1 |
